Results from publication PMC4382910 (Angewandte Chemie (International ed. in English), 2014).

System: HeLa cells
Experiment: Protein fatty-acylation levels in cells by chemical reporter alk-14
Assay type: cell-based, human
Settings: nuclear lysates, in-gel fluorescence, Sirt2 inhibitor
Outline: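 HeLa cells with Sirt2 perturbed by siRNA knockdown or a selective Sirt2 inhibitor were cultured with fatty-acid chemical reporter alk-14. After harvest, cytosolic and nuclear lysates were prepared and core histones extracted. Reporter-labeled proteins were conjugated to a rhodamine dye by azide-alkyne click chemistry, and fatty-acylation levels were compared by fluorescence.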

Which “labeling of core histones by alk-14” value does the source give for `N#C/C(=C\c1ccc(-c2cc(Cl)ccc2Cl)o1)C(=O)Nc1cccc2ncccc12` [AGK2] here?
The value was “enhanced”.
